The target of data set [1] is T1, Bile acid receptor (Homo sapiens) (UniProt Q96RI1).
T1 sequence (whole entry): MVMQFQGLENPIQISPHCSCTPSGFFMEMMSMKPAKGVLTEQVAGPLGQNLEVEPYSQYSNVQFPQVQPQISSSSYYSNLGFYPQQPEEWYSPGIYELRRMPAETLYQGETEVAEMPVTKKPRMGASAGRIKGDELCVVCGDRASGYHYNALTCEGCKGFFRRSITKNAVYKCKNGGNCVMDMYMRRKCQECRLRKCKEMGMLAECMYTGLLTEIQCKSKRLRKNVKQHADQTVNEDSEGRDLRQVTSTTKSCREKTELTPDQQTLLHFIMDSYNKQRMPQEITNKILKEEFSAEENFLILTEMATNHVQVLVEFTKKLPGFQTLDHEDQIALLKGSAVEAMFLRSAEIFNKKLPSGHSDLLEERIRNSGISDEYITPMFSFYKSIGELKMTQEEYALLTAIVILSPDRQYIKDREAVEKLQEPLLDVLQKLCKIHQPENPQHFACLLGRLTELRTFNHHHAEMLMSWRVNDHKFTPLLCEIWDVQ
The data set is described as follows: Agonist activity at human full length FXR expressed in HeLa cells cotransfected with pSG5-human RXR at 10 uM after 24 hrs by Dual-Glo luciferase reporter gene assay. It counts as cell-based. Summed up:
(§1)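 HeLa cells, seeded 8,000/well 24 h ahead, calcium phosphate transfected with pcDNA3-hFXR (CMV), pSG5-hRXR, BSEP-promoter firefly luciferase and pRL-SV40 renilla control. Medium at 0.5% charcoal-stripped FCS; compound in 0.1% DMSO for 24 h. Dual-Glo firefly/renilla ratio, expressed relative to 3 µM GW4064. Triplicate wells, ≥3 independent runs.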

The target in data set [2] is T1, Bile acid receptor (Homo sapiens). The data set is described as follows: Antagonist activity at human full length FXR expressed in HeLa cells cotransfected with pSG5-human RXR at 10 uM after 24 hrs by Dual-Glo luciferase reporter gene assay. It counts as cell-based.
Data set [3] deals with T2, Bile acid receptor (Homo sapiens, UniProt Q96RI1).
T2 sequence (Q96RI1 whole entry): T1 sequence (whole entry)
The data set is described as follows: Agonist activity at human full length FXR expressed in HeLa cells cotransfected with pSG5-human RXR after 24 hrs by Dual-Glo luciferase reporter gene assay. Type of data set: cell-based.

Data set [4] can be described thus: Solubility of the compound in 1% aqueous DMSO solution by HPLC analysis. It counts as physicochemical.
Data set [5] can be described thus: Solubility of the compound in 1% aqueous DMSO solution measured after 4 hrs by HPLC analysis. It counts as physicochemical.
Data set [6] can be described thus: Metabolic stability in Sprague-Dawley rat liver microsomes assessed as compound remaining at 10 uM by HPLC analysis. It counts as ADME. The following applies: read-out: Stability. Summed up: (§2)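 Compound at 10 µM final, preincubated 5 min at 37 °C in 0.1 M phosphate buffer pH 7.4 with NADPH-regenerating system, then Sprague–Dawley rat liver microsomes added. Stopped with ice-cold methanol at 0, 15, 30, 60 min. Remaining parent quantified by phenyl-column HPLC (UV 330/254 nm) against an external calibration. Controls run without NADPH and with heat-inactivated microsomes.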

Data set [7] can be described thus: Metabolic stability in Sprague-Dawley rat liver microsomes assessed as compound remaining at 10 uM after 15 mins by HPLC analysis. It counts as ADME. Conditions: read-out: Stability. Summed up: as §2
Data set [8] is described as follows: Metabolic stability in Sprague-Dawley rat liver microsomes assessed as compound remaining at 10 uM after 30 mins by HPLC analysis. Type of data set: ADME. The following applies: read-out: Stability. Summed up: as §2
Data set [9] can be described thus: Metabolic stability in Sprague-Dawley rat liver microsomes assessed as compound remaining at 10 uM after 60 mins by HPLC analysis. The following applies: read-out: Stability. Type of data set: ADME. Summed up: as §2
Data set [10] relates to HepG2. The data set is described as follows: Cytotoxicity against human HepG2 cells at 5 uM after 48 hrs by LDH assay (reference value: 0%). Type of data set: cell-based. Conditions: hepg2, 48 h. An outline of the steps:
(§3)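 HepG2 at 3*10⁴ cells/well, moved to 1% charcoal-stripped FCS medium after 24 h, then compound for 48 h. Triton X-100 (2%) added 2 h before reading as 100% lysis control; untreated = 0%. Supernatant mixed with LDH substrate for 20 min, absorbance 490 nm against 690 nm reference. Triplicates, ≥4 independent repeats.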

Data set [11] deals with HepG2. The data set is described as follows: Cytotoxicity against human HepG2 cells at 10 uM after 48 hrs by LDH assay (reference value: 0%). Type of data set: cell-based. Conditions: hepg2, 48 h. Summed up: as §3
The subject of data set [12] is HepG2. The data set is described as follows: Cytotoxicity against human HepG2 cells at 50 uM after 48 hrs by LDH assay (reference value: 0%). The following applies: hepg2, 48 h. Type of data set: cell-based. An outline of the steps:
as §3

Data set [13] in a line: Cytotoxicity against human HepG2 cells assessed as cell proliferation at 5 uM after 48 hrs by WST-1 assay (Rvb =100%). Type of data set: cell-based. Conditions: read-out: Activity. Summed up:
(§4)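 HepG2 seeded at 3*10⁴ cells/well in 10% FCS DMEM; after 24 h switched to 1% charcoal-stripped FCS and exposed to compound for 48 h. Revlotron 100 µM as positive control; Zileuton 100 µM and DMEM/1% DMSO as negative controls. WST reagent for 45 min, absorbance 450/620 nm, untreated set to 100%. Triplicates, ≥4 repeats.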

Data set [14] can be described thus: Cytotoxicity against human HepG2 cells assessed as cell proliferation at 10 uM after 48 hrs by WST-1 assay (Rvb =100%). It counts as cell-based. Conditions: read-out: Activity. Summed up:
as §4

Data set [15] in a line: Cytotoxicity against human HepG2 cells assessed as cell proliferation at 50 uM after 48 hrs by WST-1 assay (Rvb =100%). Type of data set: cell-based. Conditions: read-out: Activity. An outline of the steps: as §4
For data set [16], the target named is T1, Bile acid receptor (Homo sapiens). Kind of data set: Partial agonist activity at FXR in human HepG2 cells assessed as induction of BSEP gene expression at 0.1 uM after 24 hrs by qRT-PCR analysis (reference value: 100%). Type of data set: cell-based. An outline of the steps: (§5)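 HepG2 (BSEP, SHP, OSTα) or HT-29 (IBABP) cells seeded at 2*10⁶/well, moved to MEM with 1% charcoal-stripped FCS for 24 h, then treated 24 h with 0.1 µM compound in 0.1% DMSO; CDCA 50 µM as reference. Total RNA extracted; qRT-PCR in duplicate, ≥4 independent experiments, comparative ΔΔCt quantification.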

For data set [17] the target is unchanged. Kind of data set: Partial agonist activity at FXR in human HepG2 cells assessed as induction of SHP gene expression at 0.1 uM after 24 hrs by qRT-PCR analysis (reference value: 100%). It counts as cell-based. An outline of the steps: as §5
The target is the same in data set [18]. The data set is described as follows: Partial agonist activity at FXR in human HepG2 cells assessed as induction of OST-alpha gene expression at 0.1 uM after 24 hrs by qRT-PCR analysis (reference value: 100%). It counts as cell-based. Summed up:
as §5

Data set [19] has the same target. The data set is described as follows: Partial agonist activity at FXR in human HT-29 cells assessed as induction of IBABP gene expression at 0.1 uM after 24 hrs by qRT-PCR analysis (reference value: 100%). It counts as cell-based. An outline of the steps: as §5
Data set [20] has the same target. Kind of data set: Agonist activity at human full length FXR expressed in HeLa cells cotransfected with pSG5-human RXR at 50 uM after 24 hrs by Dual-Glo luciferase reporter gene assay. It counts as cell-based. An outline of the steps:
as §1

For data set [21] the target is unchanged. Kind of data set: Agonist activity at human full length FXR expressed in HeLa cells cotransfected with pSG5-human RXR at 30 uM after 24 hrs by Dual-Glo luciferase reporter gene assay. Type of data set: cell-based. Summed up: as §1
The target is the same in data set [22]. Kind of data set: Antagonist activity at human full length FXR expressed in HeLa cells cotransfected with pSG5-human RXR at 30 uM after 24 hrs by Dual-Glo luciferase reporter gene assay. It counts as cell-based.
The target in data set [23] is T2, Bile acid receptor. Kind of data set: Antagonist activity at human full length FXR expressed in HeLa cells cotransfected with pSG5-human RXR after 24 hrs by Dual-Glo luciferase reporter gene assay. It counts as cell-based.

Values after ≈ are worked out from the molar mass of the structure shown. Active and inactive are the calls of the source. The rule behind the calls is not given here.

Take `Oc1ccc(-c2nc(-c3ccccc3)no2)cc1`: the result in [1] was inactive. Also, the inhibition result in data set [2] was “inactive”.
As to `CCN(CC)c1ccc2cc(-c3nc(-c4ccccc4)no3)c(=O)oc2c1`, on Bile acid receptor [3], the EC50 is 460 nM. This compound returned a solubility in data set [4] of 10.1 µg/mL (≈ 27.9 µM). Also, the concentration in solution in data set [5] (solubility at 4 h) was 9.98 µg/mL (≈ 27.6 µM).
Regarding `Brc1ccc(-c2nc(-c3ccccc3)no2)cc1`, at Bile acid receptor [3], the EC50 stood at 350 nM.
Compound `Cc1ccccc1-c1noc(-c2cccc(C(=O)O)c2)n1` returned an EC50 on Bile acid receptor [3] of 7.2 nM. In data set [4], this compound returned a solubility of 33 µg/mL (≈ 118 µM). In addition, the remaining at 10 µM in data set [6] is 99.4%. Also, the remaining at 0.25 h, 10 µM in data set [7] amounted to 84.6%. For the same compound, the remaining at 0.5 h, 10 µM in data set [8] is 71.3%. In addition, the remaining at 1 h, 10 µM in data set [9] was 53.9%. Also, the Activity with HepG2 [10] amounted to 0%; in the data set on HepG2 [11] it was 0%; in the data set with HepG2 [12], 15%; in data set [16] it was 395%; in data set [17] it was 515%; in [18] it was 339%. Moreover, in data set [19], the Activity came out at 295%. Moreover, the viability at 48 h, 5 µM in data set [13] stood at 109%. In data set [14], the viability at 48 h, 10 µM was 87%. Besides, the viability at 48 h, 50 µM in data set [15] stood at 86%.
In the case of `c1ccc(-c2noc(-c3ccccc3)n2)cc1`, the EC50 at Bile acid receptor [3] turned out to be 530 nM.
Take `COc1ccc(-c2nc(-c3ccccc3C)no2)cc1`: the EC50 on Bile acid receptor [3] came to 120 nM.
On to `COc1ccc(-c2nc(-c3cccc(C(F)(F)F)c3)no2)cc1`, for which the concentration giving a half-maximal response (EC50) on Bile acid receptor [3] worked out at 2900 nM.
Regarding `Cc1ccc(-c2noc(-c3ccc(Cl)cc3)n2)cc1`, at Bile acid receptor [3], it took 410 nM to reach a half-maximal effect (EC50).
`CC(C)c1nc(-c2ccccc2)no1` returned an Activity in data set [20] of 12.3%.
As to `COc1ccc(-c2sc(-c3ccc(C)cc3)nc2O)cc1`, the result in data set [21] was inactive. In addition, in data set [22], the inhibition entry is “inactive”.
With `Cc1ccccc1-c1noc(-c2ccc(C(=O)O)cc2)n1`, it took 220 nM to reach a half-maximal effect at Bile acid receptor [3] (EC50).
`COc1ccc(-c2nc(-c3ccccc3)no2)cc1`: on Bile acid receptor [23], the IC50 turned out to be 16400 nM.

Values taken from ChEMBL document CHEMBL3588766 (Bioorg Med Chem, 2015).
